In PubChem BioAssay:
The source made the active and inactive calls.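 How the source made its calls, unless noted: active means viability loss from added drug above about 55%, and viability with drug at most 40%, in both replicates (limit read from the data, passing the limit was not always enough); inconclusive means both conditions met in only one replicate; inactive means neither replicate meets both conditions.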

What was measured:
[1] = molecular target: Pantothenate synthetase (Mycobacterium tuberculosis (strain ATCC 25618 / H37Rv)) (UniProt P9WIL5); assay: Coupled enzyme confirmation of inhibitors against recombinant Mtb PanC (AID 375; call rule not given here;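 further: 0% = full reaction with vehicle and 100% = no enzyme background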); settings: coupled enzyme assay; at 10 µM, stronger effect = higher value
Sequence of Pantothenate synthetase (Mycobacterium tuberculosis (strain ATCC 25618 / H37Rv)) (P9WIL5 whole entry, looked up): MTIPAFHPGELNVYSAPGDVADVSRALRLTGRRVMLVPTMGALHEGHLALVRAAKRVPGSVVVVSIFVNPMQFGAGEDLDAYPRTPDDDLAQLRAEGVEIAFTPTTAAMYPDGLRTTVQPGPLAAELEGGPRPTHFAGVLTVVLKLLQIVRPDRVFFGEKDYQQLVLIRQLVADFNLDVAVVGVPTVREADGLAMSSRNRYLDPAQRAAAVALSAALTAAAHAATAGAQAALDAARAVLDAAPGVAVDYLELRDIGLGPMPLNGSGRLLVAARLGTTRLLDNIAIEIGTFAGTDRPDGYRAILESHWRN

[2] = Her2 expression decrease, cell viability multiplex – SKBR3 breast tumor cells, AlphaScreen, ATP viability, primary screen (AID 461;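 active means Her2 level under about 52% in both replicate screens, with viability over 70% of control, limit read from the data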;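 on Her2 level: lower value means less Her2 protein in the cells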;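 on viability: percent of carrier control wells set as 100% viability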); settings: SKBR3 Her2 protein level, 18-24 h, measured here: SKBR3 viability, ATP luminescence, at 10 µM
[3] = molecular target: Receptor tyrosine-protein kinase erbB-2 (Homo sapiens) (UniProt P04626); assay: as above; settings: 18-24 h, at 10 µM, stronger effect = lower value
Sequence of Receptor tyrosine-protein kinase erbB-2 (Homo sapiens) (P04626 whole entry, looked up): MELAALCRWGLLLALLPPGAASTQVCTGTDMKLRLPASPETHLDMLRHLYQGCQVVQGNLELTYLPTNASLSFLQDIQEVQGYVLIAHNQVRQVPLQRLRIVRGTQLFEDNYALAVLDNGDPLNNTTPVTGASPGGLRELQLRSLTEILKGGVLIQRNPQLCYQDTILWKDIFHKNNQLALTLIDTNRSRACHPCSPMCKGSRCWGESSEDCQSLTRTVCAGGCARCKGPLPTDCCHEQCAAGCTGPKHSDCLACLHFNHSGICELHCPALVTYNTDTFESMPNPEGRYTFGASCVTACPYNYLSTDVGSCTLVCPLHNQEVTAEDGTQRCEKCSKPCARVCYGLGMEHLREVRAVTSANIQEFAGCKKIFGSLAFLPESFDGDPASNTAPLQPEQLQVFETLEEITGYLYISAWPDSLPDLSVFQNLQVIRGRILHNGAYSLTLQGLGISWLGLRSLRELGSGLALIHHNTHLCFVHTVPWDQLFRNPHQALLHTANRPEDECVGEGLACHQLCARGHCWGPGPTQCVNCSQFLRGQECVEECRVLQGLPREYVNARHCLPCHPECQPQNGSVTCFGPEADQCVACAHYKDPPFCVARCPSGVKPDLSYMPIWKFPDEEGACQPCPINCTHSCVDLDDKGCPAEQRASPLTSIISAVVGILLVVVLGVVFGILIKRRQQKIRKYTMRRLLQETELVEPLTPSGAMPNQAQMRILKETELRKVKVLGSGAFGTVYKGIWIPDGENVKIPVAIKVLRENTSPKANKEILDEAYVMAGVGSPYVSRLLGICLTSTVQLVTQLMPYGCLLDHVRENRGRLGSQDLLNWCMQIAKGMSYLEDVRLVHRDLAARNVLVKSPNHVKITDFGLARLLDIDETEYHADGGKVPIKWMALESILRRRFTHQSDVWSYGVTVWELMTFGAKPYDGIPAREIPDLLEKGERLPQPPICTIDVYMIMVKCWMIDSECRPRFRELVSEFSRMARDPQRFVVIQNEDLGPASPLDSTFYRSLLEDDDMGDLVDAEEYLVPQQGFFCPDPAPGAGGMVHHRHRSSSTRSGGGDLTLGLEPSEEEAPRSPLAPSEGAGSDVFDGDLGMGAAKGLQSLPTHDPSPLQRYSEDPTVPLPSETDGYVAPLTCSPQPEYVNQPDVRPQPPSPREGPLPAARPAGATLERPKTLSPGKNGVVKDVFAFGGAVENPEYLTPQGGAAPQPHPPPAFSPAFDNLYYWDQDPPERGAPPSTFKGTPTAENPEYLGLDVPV

[4] = reduced viability of SK-BR-3 breast cancer cells – cell-based, 24 h, human, pilot screen (AID 572;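 active means viability at or below 10% of carrier control in both of two separate runs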;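 further: compound exposure lasted between 18 and 24 h rather than exactly 24 h; 100% = carrier-treated control wells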); settings: SK-BR-3 viability, CellTiter-Glo luminescence, at 10 µM, stronger effect = lower value
[5] = HUVEC growth inhibition – cell-based, human, primary screen (AID 575;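 active means viability at or below 30% in both replicate assays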;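 further: 100% = median of untreated cell wells with 0.1% DMSO on each plate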); settings: HUVEC proliferation, CellTiter-Glo luminescence, 72 h; at 10 µM; stronger effect = lower value
Procedure, shortened: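 material = primary HUVEC, no more than 12 passages | input = 1250 cells per well | controls = vehicle and MePR control wells | measured by = CTG luminescence | times = 72 h compound incubation | format = collagen-coated 384-well format | read-out = % viability vs DMSO wells | doses = single 10 µM dose, 0.1% DMSO, from 5x medium stock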

[6] = H69AR cell proliferation blockers – human, duplicate replicates, primary screen (AID 580;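 active means viability at or under a set limit in both replicates, limit being median viability minus 3 SD, cut at about 48% in these data, passing the limit was not always enough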;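 further: 100% = mean luminescence of untreated wells and 0% = no signal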); settings: H69AR lung tumor cells viability, ATP luminescence, 72 h; at 10 µM; stronger effect = lower value
[7] = MRP1 drug-resistance reversers in H69AR cells – cell-based, doxorubicin co-treatment, pilot screen (AID 601); settings: CellTiter-Glo, 72 h, at 10 µM; for differential viability (reversal): stronger effect = higher value
[8] = yeast transport mutant growth inhibition pilot in 384-well plates, post-Golgi transport modulator project (AID 636; in the data active means inhibition above about 31%); settings: absorbance 615 nm, about 18 h, stronger effect = higher value
[9] = growth suppression of yeast trafficking mutant, preliminary HTS, modulators of trafficking downstream of Golgi apparatus project, 1536-format plate, OD 615 nm (AID 637; in the data active means inhibition above about 30%); settings: yeast transport mutant growth, absorbance 615 nm, 18 h; stronger effect = higher value
[10] = H69AR cells + 2 uM doxorubicin, measured here: viability with 2 uM doxorubicin, stronger effect = lower value
[11] = H69AR cells, compound alone cytotoxicity

SMILES	inhibition [1]	viability [2]	Her2 level [3]	viability [4]	viability [5]	viability [6]	differential viability (reversal) ([7]; H69AR cells + 2 uM doxorubicin)	viability [7, 10]	viability [7, 11]	inhibition [8]	inhibition [9]
Cc1ccc(C)c(C2(O)CC(C)N(C)CC2C)c1 (stereo not given)	0% (inactive)	110%	103% (inactive)	110% (inactive)	94.9% (inactive)	102% (inactive)	10.4% (inactive)	91.7%	102%	-1.32% (inactive)	-2.7% (inactive)
O=C(C1CCCN(S(=O)(=O)c2cccc3nsnc23)C1)N1CCC2(CC1)OCCO2 (stereo not given)	0% (inactive)	97%	100% (inactive)	97% (inactive)	100% (inactive)	81.6% (inactive)	-16.9% (inactive)	98.5%	81.6%	-5% (inactive)	1.33% (inactive)
CCn1nc(-c2ccccc2)nc2c(=O)n(C)c(=O)nc1-2	0% (inactive)	106%	93% (inactive)	106% (inactive)	2.75% (active)	1.38% (active)	0.5% (inactive)	0.875%	1.38%	98.4% (active)	100% (active)
COc1ccc(N2CCN(CCCN)CC2)cc1	0% (inactive)	94.5%	88% (inactive)	94.5% (inactive)	72.6% (inactive)	81.5% (inactive)	3.81% (inactive)	77.7%	81.5%	-0.91% (inactive)	-1.27% (inactive)
COc1ccc(CN2CCN(C(=O)Cc3ccccc3)CC2)c(OC)c1	0% (inactive)	93%	90% (inactive)	93% (inactive)	89.9% (inactive)	97.3% (inactive)	9.87% (inactive)	87.4%	97.3%	-6.08% (inactive)	1.59% (inactive)
